Source: ChEMBL document CHEMBL1649420, “Identifying chelators for metalloprotein inhibitors using a fragment-based approach” (J Med Chem, 2011)
pIC50: −log10 of the molar value.

What was measured:
[1] = molecular target: T1, 72 kDa type IV collagenase (Homo sapiens, UniProt P08253); experiment: Inhibition of human recombinant MMP2 after 30 mins
In short: (§1)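 Enzyme (1.16 U) preincubated 30 min at 37 °C with fragment in 50 mM HEPES, 10 mM CaCl2, 0.05% Brij-35, pH 7.5. Fluorogenic Mca peptide substrate (4 μM final) then added. Rate of fluorescence increase compared with no-inhibitor control (100%). Single-point 25 μM final for the 8-hydroxyquinoline sublibrary. IC50 fitted to dose-response curves from serial dilutions of DMSO stocks.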
Target sequence in this assay (P08253 whole entry, the tested form may be a part): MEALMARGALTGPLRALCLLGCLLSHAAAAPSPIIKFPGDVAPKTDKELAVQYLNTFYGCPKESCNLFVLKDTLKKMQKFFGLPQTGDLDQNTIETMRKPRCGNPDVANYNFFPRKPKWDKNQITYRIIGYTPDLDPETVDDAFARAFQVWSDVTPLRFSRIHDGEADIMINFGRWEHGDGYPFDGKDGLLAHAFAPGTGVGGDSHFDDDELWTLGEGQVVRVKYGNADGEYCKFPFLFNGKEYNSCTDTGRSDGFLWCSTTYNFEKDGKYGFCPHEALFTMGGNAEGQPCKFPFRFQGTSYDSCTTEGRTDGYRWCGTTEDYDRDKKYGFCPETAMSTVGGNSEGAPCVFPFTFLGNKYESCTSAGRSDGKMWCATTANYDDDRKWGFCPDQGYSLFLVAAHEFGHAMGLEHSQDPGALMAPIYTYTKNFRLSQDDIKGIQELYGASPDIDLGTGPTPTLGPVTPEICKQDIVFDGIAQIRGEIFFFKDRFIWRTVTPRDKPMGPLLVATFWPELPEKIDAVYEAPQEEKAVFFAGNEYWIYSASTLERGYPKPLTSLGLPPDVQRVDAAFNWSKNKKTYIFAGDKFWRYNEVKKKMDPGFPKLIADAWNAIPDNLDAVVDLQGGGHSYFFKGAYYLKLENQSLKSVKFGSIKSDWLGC

[2] = molecular target: T1, 72 kDa type IV collagenase; experiment: Inhibition of human recombinant MMP2 at 25 uM after 30 mins; in short: as §1
Target sequence in this assay (P08253 110-660 limits assumed): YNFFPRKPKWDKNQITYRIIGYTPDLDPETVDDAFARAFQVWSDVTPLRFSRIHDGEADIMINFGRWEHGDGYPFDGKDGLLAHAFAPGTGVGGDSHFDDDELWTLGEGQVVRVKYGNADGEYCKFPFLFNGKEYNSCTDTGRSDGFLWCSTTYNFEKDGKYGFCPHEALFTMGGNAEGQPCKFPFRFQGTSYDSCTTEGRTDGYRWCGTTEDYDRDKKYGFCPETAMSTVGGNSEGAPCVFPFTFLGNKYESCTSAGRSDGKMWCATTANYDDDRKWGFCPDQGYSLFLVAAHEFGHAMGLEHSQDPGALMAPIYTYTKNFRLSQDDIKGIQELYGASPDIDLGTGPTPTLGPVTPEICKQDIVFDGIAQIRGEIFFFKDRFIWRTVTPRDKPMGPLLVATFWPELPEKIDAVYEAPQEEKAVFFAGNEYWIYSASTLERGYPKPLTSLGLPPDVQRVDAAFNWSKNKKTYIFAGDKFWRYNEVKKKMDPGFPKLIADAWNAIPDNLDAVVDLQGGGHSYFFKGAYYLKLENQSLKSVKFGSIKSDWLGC

[3] = molecular target: T2, Polyunsaturated fatty acid 5-lipoxygenase (Homo sapiens) (UniProt P09917); experiment: Inhibition of human recombinant 5-lipoxygenase at 1 mM after 10 mins by fluorescence assay
T2 sequence (whole entry): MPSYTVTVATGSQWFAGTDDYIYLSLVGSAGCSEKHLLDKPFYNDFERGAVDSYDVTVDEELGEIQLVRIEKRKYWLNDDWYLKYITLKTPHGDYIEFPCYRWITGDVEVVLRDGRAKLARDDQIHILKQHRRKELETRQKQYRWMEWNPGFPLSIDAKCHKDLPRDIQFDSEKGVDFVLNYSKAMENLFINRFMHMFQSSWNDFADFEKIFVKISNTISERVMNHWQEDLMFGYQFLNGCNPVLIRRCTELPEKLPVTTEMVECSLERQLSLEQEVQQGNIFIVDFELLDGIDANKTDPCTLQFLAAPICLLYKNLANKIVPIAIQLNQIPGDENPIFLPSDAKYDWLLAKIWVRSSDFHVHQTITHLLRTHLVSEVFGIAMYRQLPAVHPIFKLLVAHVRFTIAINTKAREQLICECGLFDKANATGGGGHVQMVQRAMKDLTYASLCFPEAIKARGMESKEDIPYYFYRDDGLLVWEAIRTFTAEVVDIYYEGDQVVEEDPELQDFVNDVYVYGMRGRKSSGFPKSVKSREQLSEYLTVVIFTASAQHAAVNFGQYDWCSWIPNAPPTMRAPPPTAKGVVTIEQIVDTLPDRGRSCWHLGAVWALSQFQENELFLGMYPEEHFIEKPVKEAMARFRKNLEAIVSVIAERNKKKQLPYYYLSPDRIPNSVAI

Lethal factor = molecular target: T3, Lethal factor (Bacillus anthracis, UniProt P15917); experiment: Inhibition of recombinant anthrax lethal factor after 30 mins by fluorescence assay
T3 sequence (P15917 whole entry): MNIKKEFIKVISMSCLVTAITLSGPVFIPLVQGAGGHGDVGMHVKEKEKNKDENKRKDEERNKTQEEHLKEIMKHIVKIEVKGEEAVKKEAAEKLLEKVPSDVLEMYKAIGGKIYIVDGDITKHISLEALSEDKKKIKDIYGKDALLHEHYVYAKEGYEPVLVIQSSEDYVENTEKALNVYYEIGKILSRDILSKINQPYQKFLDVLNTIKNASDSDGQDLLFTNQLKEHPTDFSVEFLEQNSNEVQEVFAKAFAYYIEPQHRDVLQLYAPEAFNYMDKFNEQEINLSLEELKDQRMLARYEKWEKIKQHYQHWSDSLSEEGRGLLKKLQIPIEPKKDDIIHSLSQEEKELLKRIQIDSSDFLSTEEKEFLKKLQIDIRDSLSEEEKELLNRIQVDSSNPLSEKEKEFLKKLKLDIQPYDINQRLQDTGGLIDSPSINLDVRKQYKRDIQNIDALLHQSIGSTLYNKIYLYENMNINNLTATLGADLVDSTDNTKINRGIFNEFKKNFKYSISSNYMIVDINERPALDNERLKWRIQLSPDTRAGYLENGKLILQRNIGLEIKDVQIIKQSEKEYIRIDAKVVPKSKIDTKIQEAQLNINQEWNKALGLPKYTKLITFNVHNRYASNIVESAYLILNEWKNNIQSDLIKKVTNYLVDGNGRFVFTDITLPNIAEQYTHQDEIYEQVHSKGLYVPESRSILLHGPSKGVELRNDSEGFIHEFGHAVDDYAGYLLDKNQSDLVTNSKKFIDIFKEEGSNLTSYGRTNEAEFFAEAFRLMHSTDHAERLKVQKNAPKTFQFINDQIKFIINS

[4] = molecular target: T4, Tyrosinase (Agaricus bisporus) (UniProt O42713); details: at 1 mM
T4 sequence (whole entry): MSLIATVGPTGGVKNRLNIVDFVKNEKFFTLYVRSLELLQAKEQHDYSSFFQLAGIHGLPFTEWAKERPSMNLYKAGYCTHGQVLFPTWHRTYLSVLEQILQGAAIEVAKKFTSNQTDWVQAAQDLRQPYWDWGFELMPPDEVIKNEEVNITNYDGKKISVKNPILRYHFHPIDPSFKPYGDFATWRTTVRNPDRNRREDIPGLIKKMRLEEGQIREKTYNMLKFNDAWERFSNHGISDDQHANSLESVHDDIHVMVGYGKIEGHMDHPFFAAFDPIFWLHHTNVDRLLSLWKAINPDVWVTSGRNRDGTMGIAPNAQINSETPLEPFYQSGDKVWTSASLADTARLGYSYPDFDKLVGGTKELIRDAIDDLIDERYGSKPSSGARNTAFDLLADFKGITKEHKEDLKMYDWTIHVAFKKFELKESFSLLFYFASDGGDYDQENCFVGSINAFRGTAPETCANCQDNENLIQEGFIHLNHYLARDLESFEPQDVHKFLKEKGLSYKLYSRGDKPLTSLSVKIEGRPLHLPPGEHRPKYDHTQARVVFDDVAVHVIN

[5] = molecular target: T5, Lethal factor (Bacillus anthracis) (UniProt P15917); details: at 1 mM
T5 sequence (whole entry): T3 sequence (P15917 whole entry)

[6] = molecular target: T6, Interstitial collagenase (Homo sapiens) (UniProt P03956); details: at 1 mM;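 also: recombinant human enzyme, with inhibition measured after 30 min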
T6 sequence (whole entry): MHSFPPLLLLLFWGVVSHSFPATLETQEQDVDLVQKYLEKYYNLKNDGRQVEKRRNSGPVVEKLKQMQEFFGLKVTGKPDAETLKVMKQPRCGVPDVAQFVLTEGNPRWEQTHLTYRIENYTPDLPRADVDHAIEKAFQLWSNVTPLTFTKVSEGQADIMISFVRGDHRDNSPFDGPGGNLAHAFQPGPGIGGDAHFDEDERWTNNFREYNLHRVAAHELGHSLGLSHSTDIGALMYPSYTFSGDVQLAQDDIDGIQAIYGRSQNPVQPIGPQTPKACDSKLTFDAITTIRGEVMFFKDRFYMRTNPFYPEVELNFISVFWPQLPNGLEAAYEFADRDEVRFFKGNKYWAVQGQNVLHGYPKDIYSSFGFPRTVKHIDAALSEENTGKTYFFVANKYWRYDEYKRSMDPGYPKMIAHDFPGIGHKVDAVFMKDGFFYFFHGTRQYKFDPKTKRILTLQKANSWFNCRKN

[7] = molecular target: T1, 72 kDa type IV collagenase; details: at 1 mM
Target sequence in this assay (P08253 110-660 limits assumed): as the sequence (P08253 110-660 limits assumed) above

[8] = molecular target: Stromelysin-1 (Homo sapiens) (UniProt P08254); details: at 1 mM;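 also: recombinant enzyme, inhibition read after a 30 min incubation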
Stromelysin-1 (Homo sapiens), sequence (P08254 100-477 limits assumed): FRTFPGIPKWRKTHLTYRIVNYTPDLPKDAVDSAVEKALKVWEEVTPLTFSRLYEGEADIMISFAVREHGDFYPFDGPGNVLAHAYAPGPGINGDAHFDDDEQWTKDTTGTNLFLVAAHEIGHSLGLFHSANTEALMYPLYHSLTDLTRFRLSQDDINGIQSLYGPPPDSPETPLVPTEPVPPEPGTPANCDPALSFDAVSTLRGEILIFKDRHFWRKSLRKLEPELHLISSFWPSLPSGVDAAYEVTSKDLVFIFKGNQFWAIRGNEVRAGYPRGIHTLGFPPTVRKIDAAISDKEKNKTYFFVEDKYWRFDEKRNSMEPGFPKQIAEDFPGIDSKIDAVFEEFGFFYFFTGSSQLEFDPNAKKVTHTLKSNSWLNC

[9] = molecular target: Neutrophil collagenase (Homo sapiens) (UniProt P22894); details: at 1 mM;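 also: recombinant human MMP8 enzyme, percent inhibition read after 30 min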
Neutrophil collagenase (Homo sapiens), sequence (P22894 101-467 limits assumed): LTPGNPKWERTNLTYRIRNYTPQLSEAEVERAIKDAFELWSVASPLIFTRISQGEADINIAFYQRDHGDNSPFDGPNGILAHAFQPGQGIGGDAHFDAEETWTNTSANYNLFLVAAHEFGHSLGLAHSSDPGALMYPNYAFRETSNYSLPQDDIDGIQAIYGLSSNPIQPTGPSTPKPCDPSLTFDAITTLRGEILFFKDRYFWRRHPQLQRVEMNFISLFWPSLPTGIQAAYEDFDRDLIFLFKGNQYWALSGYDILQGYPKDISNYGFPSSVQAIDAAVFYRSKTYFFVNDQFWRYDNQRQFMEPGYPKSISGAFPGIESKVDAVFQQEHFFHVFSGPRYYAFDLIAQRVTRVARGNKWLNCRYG

[10] = molecular target: Matrix metalloproteinase-9 (Homo sapiens) (UniProt P14780); details: at 1 mM;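 also: recombinant human MMP9, activity read after 30 min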
Matrix metalloproteinase-9 (Homo sapiens), sequence (P14780 whole entry): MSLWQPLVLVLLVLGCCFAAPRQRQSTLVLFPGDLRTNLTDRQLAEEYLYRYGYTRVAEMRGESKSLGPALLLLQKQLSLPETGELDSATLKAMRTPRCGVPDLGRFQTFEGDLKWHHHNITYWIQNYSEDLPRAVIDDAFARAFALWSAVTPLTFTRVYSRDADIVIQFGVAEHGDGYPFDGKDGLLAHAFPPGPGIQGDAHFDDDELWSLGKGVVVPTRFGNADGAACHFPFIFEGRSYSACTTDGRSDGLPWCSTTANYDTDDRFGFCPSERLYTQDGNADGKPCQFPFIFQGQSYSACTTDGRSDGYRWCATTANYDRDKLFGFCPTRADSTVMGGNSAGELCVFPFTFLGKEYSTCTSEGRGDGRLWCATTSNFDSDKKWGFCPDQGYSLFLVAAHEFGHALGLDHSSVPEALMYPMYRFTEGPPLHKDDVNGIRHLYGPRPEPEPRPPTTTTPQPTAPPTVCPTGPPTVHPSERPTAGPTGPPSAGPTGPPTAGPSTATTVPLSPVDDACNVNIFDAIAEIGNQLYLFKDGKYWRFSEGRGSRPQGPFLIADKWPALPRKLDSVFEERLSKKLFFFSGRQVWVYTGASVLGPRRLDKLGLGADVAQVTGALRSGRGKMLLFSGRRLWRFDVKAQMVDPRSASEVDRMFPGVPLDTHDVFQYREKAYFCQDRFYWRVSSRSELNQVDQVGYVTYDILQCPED

Tyrosinase = molecular target: T7, Tyrosinase (Agaricus bisporus, UniProt O42713); experiment: Inhibition of mushroom tyrosinase after 10 mins
T7 sequence (O42713 whole entry): T4 sequence (whole entry)

[11] = molecular target: T8, Nitric oxide synthase, inducible (Mus musculus) (UniProt P29477); details: at 1 mM;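 also: recombinant enzyme, activity read out colorimetrically after 40 min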
T8 sequence (whole entry): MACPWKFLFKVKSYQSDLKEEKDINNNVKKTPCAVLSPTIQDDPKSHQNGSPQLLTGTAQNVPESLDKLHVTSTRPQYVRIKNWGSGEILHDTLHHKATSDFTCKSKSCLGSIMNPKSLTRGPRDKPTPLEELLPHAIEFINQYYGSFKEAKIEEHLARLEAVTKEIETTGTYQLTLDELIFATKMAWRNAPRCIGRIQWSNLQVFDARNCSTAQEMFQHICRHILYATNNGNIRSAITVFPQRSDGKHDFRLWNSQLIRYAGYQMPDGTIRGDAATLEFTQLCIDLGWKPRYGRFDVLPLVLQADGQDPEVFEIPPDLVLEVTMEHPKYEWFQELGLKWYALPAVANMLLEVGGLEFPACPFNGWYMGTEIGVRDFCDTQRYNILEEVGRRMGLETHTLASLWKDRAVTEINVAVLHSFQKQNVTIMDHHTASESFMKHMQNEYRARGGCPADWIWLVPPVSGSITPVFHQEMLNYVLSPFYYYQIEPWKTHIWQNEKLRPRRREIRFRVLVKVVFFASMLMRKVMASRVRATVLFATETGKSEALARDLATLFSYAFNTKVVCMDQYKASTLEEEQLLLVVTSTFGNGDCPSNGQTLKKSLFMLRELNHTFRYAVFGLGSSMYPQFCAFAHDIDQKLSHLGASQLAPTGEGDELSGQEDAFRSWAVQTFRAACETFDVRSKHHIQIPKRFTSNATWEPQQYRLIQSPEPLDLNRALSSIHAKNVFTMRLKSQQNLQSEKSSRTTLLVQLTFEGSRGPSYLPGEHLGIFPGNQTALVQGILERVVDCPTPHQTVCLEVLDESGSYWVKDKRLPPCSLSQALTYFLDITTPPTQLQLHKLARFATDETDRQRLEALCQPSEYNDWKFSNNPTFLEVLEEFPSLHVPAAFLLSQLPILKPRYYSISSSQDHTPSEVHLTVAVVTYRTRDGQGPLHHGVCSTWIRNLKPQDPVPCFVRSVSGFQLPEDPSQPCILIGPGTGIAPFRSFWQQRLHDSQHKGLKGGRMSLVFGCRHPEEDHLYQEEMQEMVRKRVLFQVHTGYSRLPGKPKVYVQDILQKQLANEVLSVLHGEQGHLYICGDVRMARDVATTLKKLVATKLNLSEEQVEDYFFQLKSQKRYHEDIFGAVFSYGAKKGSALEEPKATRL

[12] = molecular target: T9, Polyunsaturated fatty acid 5-lipoxygenase (Homo sapiens, UniProt P09917); experiment: Inhibition of human recombinant 5-lipoxygenase after 10 mins by fluorescence assay
T9 sequence (P09917 whole entry): T2 sequence (whole entry)

Row | SMILES | pIC50 [1] | inhibition [2] [%] | inhibition [3] [%] | inhibition [6] [%] | inhibition [7] [%] | inhibition [8] [%] | inhibition [9] [%] | inhibition [10] [%] | also measured
1 | O=S(=O)(Nc1ccc2cccnc2c1O)c1ccc(F)cc1 | 5.52 | > 65 | – | – | – | – | – | – | –
2 | Oc1coccc1=S | 4.12 | – | 94 | 99 | 100 | 98 | 102 | 100 | pIC50 (Lethal factor): 3.69; inhibition [4]: 97%; inhibition [5]: 101%
3 | O=C(O)c1cccc(=O)[nH]1 | – | – | – | – | – | – | – | – | pIC50 (Tyrosinase): 3.80
4 | Nc1cccc(C(=O)O)c1O | 3.41 | – | 72 | 69 | 70 | 72 | 67 | 59 | inhibition [5]: 90%; inhibition [11]: 18%
5 | O=S(=O)(Nc1ccc(O)c2ncccc12)c1cccs1 | 5.08 | > 65 | – | – | – | – | – | – | –
6 | O=S(=O)(Nc1ccc(O)c2ncccc12)c1ccccc1 | 5.06 | > 65 | – | – | – | – | – | – | –
7 | Oc1cccc2cccnc12 [OXYQUINOLINE] | 3.89 | – | 61 | 77 | 94 | 83 | 92 | 78 | inhibition [5]: 56%; inhibition [11]: 8%
8 | O=S(=O)(Nc1ccc(O)c2ncccc12)c1ccc(-c2ccccc2)cc1 | 4.97 | > 65 | – | – | – | – | – | – | –
9 | Cc1occc(=S)c1O | – | – | 91 | 98 | 100 | 98 | 101 | 100 | pIC50 [12]: 4.96; pIC50 (Tyrosinase): 5.42; inhibition [4]: 102%; inhibition [5]: 96%
10 | O=S(=O)(Nc1ccc(O)c2ncccc12)c1ccc(F)cc1 | 5.14 | > 65 | – | – | – | – | – | – | –
11 | O=S(=O)(Nc1ccc2cccnc2c1O)c1ccc(-c2ccccc2)cc1 | 5.41 | > 65 | – | – | – | – | – | – | –
12 | O=C(O)c1cc(O)ccc1O [GENTISIC ACID] | – | – | 86 | 13 | 0 | -3 | 1 | 40 | pIC50 [12]: 4.12; inhibition [4]: 96%; inhibition [11]: 24%
13 | O=S(=O)(Nc1ccc2cccnc2c1O)c1cccs1 | 5.37 | > 65 | – | – | – | – | – | – | –
14 | O=S(=O)(Nc1ccc2cccnc2c1O)c1ccccc1 | 5.25 | > 65 | – | – | – | – | – | – | –
